Fewer inactive variants are shown than the library holds.
B1: tRNA (parent)
chain: GUUCCGUUGGCGUAAUGGUAACGCGUCUCCCUCCUAAGGAGAAGACUGCGGGUUCGAGUCCCGUACGGAACG

Variants of: B1
Assay: yeast fitness relative to wild type (ratio to wild type); higher = fitter; tRNA-Arg(CCU), competitive growth, 37 C, YPD
How it was run: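 A pool of Saccharomyces cerevisiae strains, each with a tRNA-Arg(CCU) gene variant at the native genomic locus, was competed in YPD at 37°C for 24 hours across six parallel replicates. The variants had been chemically synthesised at a 3% per-site mutation rate over 69 sites, and gene amplicons before and after competition were read by 100-nucleotide paired-end sequencing. Darwinian fitness relative to wild type rested on changes in genotype frequencies. Genotypes required ≥ 100 starting reads, and estimates < 0.5 were set to 0.5.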

U8A A42U U59A and U8A A14G C24G G56A cannot be ordered by yeast fitness: ≤ 0.5 for the first, ≤ 0.5 for the second.

U8A C24U A40U A42G A45U and U8A C33U A65G cannot be ordered by yeast fitness: ≤ 0.5 for the first, ≤ 0.5 for the second.

First: U8A C33U A65U
Second: U7G U59G A69C
The yeast fitness of the first is higher: 0.502 for the first, ≤ 0.5 for the second.

Compared with U8A C11U A70C, U7G U32C A65G is higher in yeast fitness: 0.622 for the first, 0.795 for the second.

Compared with U8A A37C U53C, U8A A15C U26A C33A C61A U64A is lower in yeast fitness: 0.545 for the first, ≤ 0.5 for the second.

First: U7G U47A C61A
Second: U8A C30G C46A G63A G67A
The yeast fitness of the first is higher: 0.781 for the first, ≤ 0.5 for the second.

U8A C22U U59A and U8A C27U A42G C62G G68A cannot be ordered by yeast fitness: ≤ 0.5 for the first, ≤ 0.5 for the second.

Compared with U8A A14U C22U, U8A A20U G56A G67A is lower in yeast fitness: 0.592 for the first, ≤ 0.5 for the second.

U8A C29A G39A and U8A C27A C49U A69U cannot be ordered by yeast fitness: ≤ 0.5 for the first, ≤ 0.5 for the second.

U8A C24A C30U G48C and U8A C24G U26A G50A cannot be ordered by yeast fitness: ≤ 0.5 for the first, ≤ 0.5 for the second.

Compared with U8A C29G C62G, U8A C33U C66A is lower in yeast fitness: 0.576 for the first, ≤ 0.5 for the second.

Compared with U8A A36U C55G U59C A69C, U8A C22G G25A C27A C33U C49G A65C is lower in yeast fitness: 0.794 for the first, 0.608 for the second.

First: U7G U32C C34G A43U
Second: U8A C34A A45C A65C
The yeast fitness of the first is lower: ≤ 0.5 for the first, 0.718 for the second.

First: U8A C11G A65G
Second: U8A A70C
The yeast fitness of the first is higher: 0.857 for the first, 0.776 for the second.

Compared with U8A A40G U64C, U8A A15U A20U G25C C29A A40C G50A is lower in yeast fitness: 0.623 for the first, ≤ 0.5 for the second.

First: U8A C33U A36U A70G
Second: U8A A20C U35A G38C A69C
The yeast fitness of the first is lower: ≤ 0.5 for the first, 0.535 for the second.

Compared with U8A A43U A70G, U8A A65U is higher in yeast fitness: 0.532 for the first, 0.708 for the second.

First: U8A A65C
Second: U8A A65G
The yeast fitness of the first is lower: 0.837 for the first, 0.855 for the second.

Compared with U8A C30A, U8A C11U G25A C33A A40U C61A C62U is lower in yeast fitness: 0.604 for the first, ≤ 0.5 for the second.

First: U7G U59C
Second: U8A C22U C34G A36U A57G A65C
The yeast fitness of the first is higher: 0.871 for the first, ≤ 0.5 for the second.

Going from U8A A14C C31A G41C G63U U64A to U8A A15C G18C C49U C62U, the yeast fitness falls from 0.776 to ≤ 0.5.

Compared with U8A C22G G25A C27A C33U A57C G68C, U8A A15U A21G C34A A37G is higher in yeast fitness: ≤ 0.5 for the first, 0.51 for the second.

First: U8A C34U A36G A45U U64A
Second: U8A A37C A43U
The yeast fitness of the first is lower: ≤ 0.5 for the first, 0.541 for the second.

Going from U8A A36G G44A to U8A C11U A20G G25C G39C, the yeast fitness falls from 0.527 to ≤ 0.5.

U8A A14U G17A C27U and U8A C33A A40G cannot be ordered by yeast fitness: ≤ 0.5 for the first, ≤ 0.5 for the second.

First: U8A C33A A40C
Second: U8A A42C
The yeast fitness of the first is lower: ≤ 0.5 for the first, 0.648 for the second.

First: U8A A14U
Second: U8A C31U
The yeast fitness of the first is lower: 0.534 for the first, 0.631 for the second.

Compared with U8A A42U A43U, U8A C30G C62U G67C is lower in yeast fitness: 0.58 for the first, 0.546 for the second.

U8A A15U C27G A36G G38U and U8A A15G C27A G67A cannot be ordered by yeast fitness: ≤ 0.5 for the first, ≤ 0.5 for the second.

U8A A40G A42U A45U U59G G68A and U8A A15U C34U U64G cannot be ordered by yeast fitness: ≤ 0.5 for the first, ≤ 0.5 for the second.

U8A C22G A43U G52A U54C G56U U64C and U8A C11U G25A C33A A40U A69U cannot be ordered by yeast fitness: ≤ 0.5 for the first, ≤ 0.5 for the second.

Going from U8A C27U A40G C49U C55G to U8A C24A U28C G68U, the yeast fitness falls from 0.554 to 0.531.

First: U8A A40U
Second: U8A A36G G38C G52C A57U A69U A70G
The yeast fitness of the first is higher: 0.707 for the first, ≤ 0.5 for the second.

First: U8A A36U G39A C66U
Second: U8A A14C C31A G41C C49A G56A
The yeast fitness of the first is lower: ≤ 0.5 for the first, 0.668 for the second.

Compared with U8A A43U, U8A C29U G51C A57G is lower in yeast fitness: 0.763 for the first, ≤ 0.5 for the second.

U8A C11U C46U G68A and U8A A15U C29U G38C cannot be ordered by yeast fitness: ≤ 0.5 for the first, ≤ 0.5 for the second.

First: U8A C24U
Second: U7G U59C A69U
The yeast fitness of the first is higher: 0.834 for the first, 0.717 for the second.

Going from U8A C29U G51C C55U to U8A A43U C49U C55A, the yeast fitness falls from 0.526 to ≤ 0.5.

U8A A36U G68C and U8A A20C A42U cannot be ordered by yeast fitness: ≤ 0.5 for the first, ≤ 0.5 for the second.

Going from U8A A21G C24A C30A A45U C49A to U8A C24A U28C, the yeast fitness falls from 0.765 to ≤ 0.5.

U8A C31U G58A C61G C66U and U8A A36G A40C U47A cannot be ordered by yeast fitness: ≤ 0.5 for the first, ≤ 0.5 for the second.

First: U8A C11A C24U A40U
Second: U7G U32C
The yeast fitness of the first is lower: ≤ 0.5 for the first, 0.992 for the second.

Going from U7G U32G to U8A C31A C61U, the yeast fitness falls from 0.569 to ≤ 0.5.

Compared with U8A A15U C27G A36G, U8A C11U A21C G56C G68C is lower in yeast fitness: 0.569 for the first, ≤ 0.5 for the second.

Going from U8A C22U to U8A C30U A42G A57C, the yeast fitness falls from 0.634 to ≤ 0.5.

Compared with U8A A15G, U8A A15U is lower in yeast fitness: 0.665 for the first, 0.587 for the second.

Going from U8A A15C to U8A C11G G56A, the yeast fitness falls from 0.631 to 0.583.

First: U8A C29U G51C G67A
Second: U8A C24A U28A G58A
The yeast fitness of the first is lower: 0.536 for the first, 0.584 for the second.

U8A A15G C27A G56A and U8A A21U C55A cannot be ordered by yeast fitness: ≤ 0.5 for the first, ≤ 0.5 for the second.

U8A C29G A40G A70G and U8A C30U A40U G52C cannot be ordered by yeast fitness: ≤ 0.5 for the first, ≤ 0.5 for the second.

U8A C29U C62U A70U and U8A A15U A20C A45G cannot be ordered by yeast fitness: ≤ 0.5 for the first, ≤ 0.5 for the second.

U8A A37G A42U U54C and U8A A36G G67C cannot be ordered by yeast fitness: ≤ 0.5 for the first, ≤ 0.5 for the second.

Going from U8A A36U to U8A C29U C30G, the yeast fitness falls from 0.559 to ≤ 0.5.

U8A A14G A20U G63C C66G and U8A C11U A43U C61A A65U cannot be ordered by yeast fitness: ≤ 0.5 for the first, ≤ 0.5 for the second.

First: U8A C29U
Second: U8A C11U G25C G39C C55U
The yeast fitness of the first is higher: 0.692 for the first, ≤ 0.5 for the second.

First: U8A C11A C66U
Second: U8A C30U G58C
The yeast fitness of the first is higher: 0.585 for the first, ≤ 0.5 for the second.

Compared with U8A C11U A21C A69C, U8A C29G A65G C66G is higher in yeast fitness: ≤ 0.5 for the first, 0.57 for the second.

First: U8A A15C G18C C49U U64A A69U
Second: U8A C24U U28C A40C
The yeast fitness of the first is higher: 0.651 for the first, ≤ 0.5 for the second.

First: U7G U32C C46G
Second: U8A C22U U35C
The yeast fitness of the first is higher: 0.62 for the first, ≤ 0.5 for the second.

U8A C22G U35C A70G and U8A A14U G17A G25A cannot be ordered by yeast fitness: ≤ 0.5 for the first, ≤ 0.5 for the second.

U7G U32A C61G and U8A A14C G17C C24U A45U G67C cannot be ordered by yeast fitness: ≤ 0.5 for the first, ≤ 0.5 for the second.

Going from U8A A45C to U8A A45U, the yeast fitness rises from 0.692 to 0.818.

Going from U8A C27A U47C to U8A A40G C49G U54A C55A, the yeast fitness falls from 0.558 to ≤ 0.5.

U8A C30U C46A U54A A57G and U8A A45G A65U cannot be ordered by yeast fitness: ≤ 0.5 for the first, ≤ 0.5 for the second.

U8A C29A U47C and U8A C11A C24A C29A C34U C61G cannot be ordered by yeast fitness: ≤ 0.5 for the first, ≤ 0.5 for the second.

Compared with U8A C22U A36G A40C U47A, U8A A21G C24A C30A A45U U47C C49A is higher in yeast fitness: ≤ 0.5 for the first, 0.572 for the second.

U8A A36C C62A and U8A C31U U59A cannot be ordered by yeast fitness: ≤ 0.5 for the first, ≤ 0.5 for the second.

First: U8A C27A
Second: U8A C29G U32C
The yeast fitness of the first is higher: 0.625 for the first, ≤ 0.5 for the second.

U8A A21G C24A C30A A45U C49A A65U and U8A A43C A65U cannot be ordered by yeast fitness: ≤ 0.5 for the first, ≤ 0.5 for the second.

U8A A40U A43U A65C and U8A A21U C27G C30A cannot be ordered by yeast fitness: ≤ 0.5 for the first, ≤ 0.5 for the second.

Compared with U8A A14G C24G A45C C62U, U8A A37C A43U G63A is higher in yeast fitness: ≤ 0.5 for the first, 0.561 for the second.

Compared with U8A C22G G25A C27A C33U C49G, U7G U32C A40G is lower in yeast fitness: 0.642 for the first, 0.559 for the second.

Going from U8A A15G C27A U47G G68U to U8A C22U C49U A69C A70C, the yeast fitness rises from ≤ 0.5 to 0.545.

Going from U8A A15C G18C to U8A C27U A40G C55U A57U, the yeast fitness falls from 0.575 to ≤ 0.5.

Compared with U8A A37G, U8A A37C is higher in yeast fitness: ≤ 0.5 for the first, 0.679 for the second.

U8A A14G C24G A45C U64A and U8A A15G G50C C55U C60G A69G cannot be ordered by yeast fitness: ≤ 0.5 for the first, ≤ 0.5 for the second.

Compared with U8A C29G C60U G67A A69U, U8A C11A is higher in yeast fitness: ≤ 0.5 for the first, 0.674 for the second.

U8A C27U A42G and U8A C31G A65U cannot be ordered by yeast fitness: ≤ 0.5 for the first, ≤ 0.5 for the second.

U8A C33U and U8A A40G C62A cannot be ordered by yeast fitness: ≤ 0.5 for the first, ≤ 0.5 for the second.

U8A A14G G39C and U8A A14C C31A G41C C49A G56A G67C cannot be ordered by yeast fitness: ≤ 0.5 for the first, ≤ 0.5 for the second.

U8A C30G C61A and U8A C24A G52C cannot be ordered by yeast fitness: ≤ 0.5 for the first, ≤ 0.5 for the second.

U8A A15C A21U and U8A C27G A42U cannot be ordered by yeast fitness: ≤ 0.5 for the first, ≤ 0.5 for the second.

Going from U8A A37G A43G U59A to U8A C24U A40U A42C A65C A69C, the yeast fitness falls from 0.582 to ≤ 0.5.

In the case of U8A C22U A36U C49G A69C, the yeast fitness is reported as 0.631.

Reference: the RNAGym collection of RNA variant scans (doi:10.1126/science.aae0568)
